Assay results published in PMC6398604 (Journal of medicinal chemistry, 2018).
One block for each compound: values may come before it.

How the values were obtained:
[1] = Rat biomarker assay: inhibitor concentrations in plasma, brain and CSF; format: in vivo; conditions: for concentration at 4 h: male, Sprague Dawley, CSF, oral, 10 mg/kg, Free CSF, 4 hours after 10mg/kg oral dose, corrected for non-specific binding to CSF
[2] = cited from earlier work
[3] = cited from earlier work; remark: listed apart in the source
Human MB-COMT = molecular target: T1, Human MB-COMT (Homo sapiens, UniProt P21964); experiment: MTase Glo Methyltransferase assay, MB-COMT; format: biochemical
T1 sequence (P21964 1-271): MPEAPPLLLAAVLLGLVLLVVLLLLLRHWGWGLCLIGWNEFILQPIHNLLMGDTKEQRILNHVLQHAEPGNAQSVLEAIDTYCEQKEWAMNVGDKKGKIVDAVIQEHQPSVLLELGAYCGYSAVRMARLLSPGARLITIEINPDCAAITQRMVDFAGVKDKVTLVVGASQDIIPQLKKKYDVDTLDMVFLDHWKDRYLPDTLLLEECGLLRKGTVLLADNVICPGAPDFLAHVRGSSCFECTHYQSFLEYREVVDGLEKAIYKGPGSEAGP

Rat pharmacokinetics = format: in vivo; conditions: for clearance: rat, plasma, iv, 1 mg/kg; for rat PK profile (in words): rat PK studies
rat hepatocytes = experiment: Hepatocyte stability; format: in vitro ADME
[4] = Mouse Blood-Brain Barrier; format: in vivo; conditions: 10 mg/kg ip, mice
Procedure, shortened: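 Male C57BL/6J mice (8 weeks) were habituated and handled before dosing. Test compound was suspended in 0.1% Tween80, 0.1% silicone antifoam and 1% methylcellulose in water, then given once ip at 10 mg/kg (10 mL/kg). At 5, 15 or 60 min, mice under isoflurane gave cardiac blood (Li-heparin) and were PBS-perfused. Plasma was spun 2000 rpm, 4°C, 15 min. Brain was homogenised in 4x (w/v) PBS pH 7.4 for total levels.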

[5] = Non-specific binding to CSF by equilibrium dialysis; format: in vitro ADME; conditions: pooled rat CSF, 2 μM testing concentration
P-glycoprotein = P-glycoprotein (Homo sapiens, UniProt P08183); experiment: P-gp efflux ratio in P-glycoprotein expressing MDCK cells; format: in vitro ADME
[6] = system: dopamine metabolites HVA and DOPAC in rat CSF (COMT); experiment: Rat biomarker assay: HVA and DOPAC in CSF; format: in vivo; conditions: 4 hours after 10 mpk oral
P-gp = P-gp (Homo sapiens, UniProt P08183); experiment: Transporter susceptibility and inhibitory activity, P-gp; format: in vitro ADME; conditions: data not shown
MRP2 = MRP2 (Homo sapiens, UniProt Q92887); experiment: Transporter susceptibility and inhibitory activity, MRP2; format: in vitro ADME; conditions: data not shown
BCRP = molecular target: T2, BCRP (Homo sapiens, UniProt Q9UNQ0); experiment: Transporter susceptibility and inhibitory activity, BCRP; format: in vitro ADME; conditions: data not shown
T2 sequence (Q9UNQ0 1-655): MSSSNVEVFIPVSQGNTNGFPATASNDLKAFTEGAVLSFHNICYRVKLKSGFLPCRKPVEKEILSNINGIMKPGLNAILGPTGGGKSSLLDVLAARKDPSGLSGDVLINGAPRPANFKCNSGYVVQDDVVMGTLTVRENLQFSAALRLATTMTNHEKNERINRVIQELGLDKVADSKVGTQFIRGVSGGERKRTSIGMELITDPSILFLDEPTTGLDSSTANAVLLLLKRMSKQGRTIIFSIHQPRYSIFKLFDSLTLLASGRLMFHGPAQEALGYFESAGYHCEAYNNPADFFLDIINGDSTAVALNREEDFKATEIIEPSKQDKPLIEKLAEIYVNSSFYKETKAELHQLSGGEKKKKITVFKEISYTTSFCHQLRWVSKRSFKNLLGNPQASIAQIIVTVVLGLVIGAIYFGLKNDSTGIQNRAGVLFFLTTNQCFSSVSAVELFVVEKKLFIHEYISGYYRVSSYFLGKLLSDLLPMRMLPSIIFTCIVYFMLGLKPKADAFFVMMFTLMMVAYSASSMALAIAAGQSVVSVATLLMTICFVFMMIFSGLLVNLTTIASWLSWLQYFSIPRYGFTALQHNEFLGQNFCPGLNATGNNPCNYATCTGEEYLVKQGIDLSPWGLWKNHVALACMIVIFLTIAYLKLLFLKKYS

Sequence of P-glycoprotein (P08183 whole entry): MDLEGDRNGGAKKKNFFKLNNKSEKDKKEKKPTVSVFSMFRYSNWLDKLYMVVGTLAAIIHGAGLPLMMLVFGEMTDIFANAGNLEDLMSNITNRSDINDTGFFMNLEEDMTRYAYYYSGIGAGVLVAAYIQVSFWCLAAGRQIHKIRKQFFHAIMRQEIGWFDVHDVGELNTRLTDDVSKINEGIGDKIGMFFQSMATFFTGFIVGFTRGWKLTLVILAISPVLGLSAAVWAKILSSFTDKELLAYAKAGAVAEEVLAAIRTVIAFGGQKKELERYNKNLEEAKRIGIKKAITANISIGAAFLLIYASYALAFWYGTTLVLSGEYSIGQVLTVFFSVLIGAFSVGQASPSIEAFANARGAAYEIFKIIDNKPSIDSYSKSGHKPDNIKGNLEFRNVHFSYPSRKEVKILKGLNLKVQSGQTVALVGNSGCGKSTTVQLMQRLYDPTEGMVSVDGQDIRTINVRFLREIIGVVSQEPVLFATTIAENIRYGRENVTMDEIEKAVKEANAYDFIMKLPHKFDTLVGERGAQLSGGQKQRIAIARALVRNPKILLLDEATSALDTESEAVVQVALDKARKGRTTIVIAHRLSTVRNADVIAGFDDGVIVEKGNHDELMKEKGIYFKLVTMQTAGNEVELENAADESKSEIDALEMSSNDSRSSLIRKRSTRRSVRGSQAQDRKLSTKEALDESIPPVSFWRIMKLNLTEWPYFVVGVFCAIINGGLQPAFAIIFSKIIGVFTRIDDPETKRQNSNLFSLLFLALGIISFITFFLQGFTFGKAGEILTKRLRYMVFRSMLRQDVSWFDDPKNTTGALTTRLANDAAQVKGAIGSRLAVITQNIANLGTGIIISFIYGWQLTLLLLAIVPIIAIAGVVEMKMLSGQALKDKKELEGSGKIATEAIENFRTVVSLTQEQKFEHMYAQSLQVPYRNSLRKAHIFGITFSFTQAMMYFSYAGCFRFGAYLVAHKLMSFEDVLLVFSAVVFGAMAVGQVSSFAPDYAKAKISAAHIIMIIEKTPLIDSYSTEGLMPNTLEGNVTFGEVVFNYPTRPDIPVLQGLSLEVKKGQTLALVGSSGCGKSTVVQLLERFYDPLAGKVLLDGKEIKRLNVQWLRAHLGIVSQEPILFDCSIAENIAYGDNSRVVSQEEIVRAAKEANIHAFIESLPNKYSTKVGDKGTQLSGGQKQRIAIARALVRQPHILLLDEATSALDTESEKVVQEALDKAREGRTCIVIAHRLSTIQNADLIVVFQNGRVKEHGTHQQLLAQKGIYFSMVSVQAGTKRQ
Sequence of P-gp (P08183 whole entry): as above
Sequence of MRP2 (Q92887 whole entry, species assumed): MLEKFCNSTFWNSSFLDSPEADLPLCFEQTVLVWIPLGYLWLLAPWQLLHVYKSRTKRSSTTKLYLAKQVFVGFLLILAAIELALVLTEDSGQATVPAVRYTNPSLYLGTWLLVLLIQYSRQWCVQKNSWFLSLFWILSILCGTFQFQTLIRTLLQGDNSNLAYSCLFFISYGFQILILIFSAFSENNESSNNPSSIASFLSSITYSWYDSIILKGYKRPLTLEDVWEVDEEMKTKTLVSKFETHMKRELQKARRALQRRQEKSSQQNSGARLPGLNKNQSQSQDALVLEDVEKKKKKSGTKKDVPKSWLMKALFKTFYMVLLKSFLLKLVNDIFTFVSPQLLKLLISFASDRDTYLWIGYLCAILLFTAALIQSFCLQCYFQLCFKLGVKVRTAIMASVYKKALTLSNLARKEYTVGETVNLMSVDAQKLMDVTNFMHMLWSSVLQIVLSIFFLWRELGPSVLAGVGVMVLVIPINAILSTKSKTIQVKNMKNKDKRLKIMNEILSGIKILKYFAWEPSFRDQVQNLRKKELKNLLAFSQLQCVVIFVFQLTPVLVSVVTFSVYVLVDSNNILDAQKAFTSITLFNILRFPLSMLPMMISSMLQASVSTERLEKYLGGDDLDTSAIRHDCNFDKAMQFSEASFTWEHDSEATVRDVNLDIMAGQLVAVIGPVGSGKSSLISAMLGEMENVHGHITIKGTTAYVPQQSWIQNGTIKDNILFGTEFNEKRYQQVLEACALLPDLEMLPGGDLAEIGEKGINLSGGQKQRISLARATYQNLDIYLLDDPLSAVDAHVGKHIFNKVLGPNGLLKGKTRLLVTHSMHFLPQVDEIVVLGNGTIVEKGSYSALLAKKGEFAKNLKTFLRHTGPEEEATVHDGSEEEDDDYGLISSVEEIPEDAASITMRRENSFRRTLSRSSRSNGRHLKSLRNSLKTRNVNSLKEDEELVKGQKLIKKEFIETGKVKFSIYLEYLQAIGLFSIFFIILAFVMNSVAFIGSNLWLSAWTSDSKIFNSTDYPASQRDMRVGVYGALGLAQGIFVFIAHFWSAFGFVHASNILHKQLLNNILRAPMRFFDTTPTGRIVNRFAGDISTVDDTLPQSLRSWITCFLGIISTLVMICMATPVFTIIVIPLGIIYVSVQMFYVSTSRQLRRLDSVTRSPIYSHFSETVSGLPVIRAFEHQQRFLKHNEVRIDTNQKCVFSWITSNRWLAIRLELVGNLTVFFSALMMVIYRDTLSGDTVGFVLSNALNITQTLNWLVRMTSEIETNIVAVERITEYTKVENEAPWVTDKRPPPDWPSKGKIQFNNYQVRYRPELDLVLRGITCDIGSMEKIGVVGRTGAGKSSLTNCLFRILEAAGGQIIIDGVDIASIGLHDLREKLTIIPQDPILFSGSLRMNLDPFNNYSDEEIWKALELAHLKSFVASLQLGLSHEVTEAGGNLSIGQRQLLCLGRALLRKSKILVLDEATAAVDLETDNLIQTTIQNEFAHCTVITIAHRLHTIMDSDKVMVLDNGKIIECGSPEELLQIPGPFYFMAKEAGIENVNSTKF

SMILES: Cc1ccc(C(=O)c2cc(O)c(O)c([N+](=O)[O-])c2)cc1 [Compound 1, tolcapone, reference compound]
CSF ([1]; 4 hours after 15mpk ip): BLQ
Free Brain ([1]; 4 hours after 15mpk ip): BLQ
brain penetration (in words) [2]: low but measurable levels in the brain
hepatic toxicity (in words) [3]: associated with hepatic toxicity

SMILES: CCN(CC)C(=O)/C(C#N)=C/c1cc(O)c(O)c([N+](=O)[O-])c1 [Compound 2, entacapone]
brain penetration (in words) [2]: negligible brain penetration

SMILES: Cc1c(Cl)c(C)[n+]([O-])c(Cl)c1-c1noc(-c2cc(O)c(O)c([N+](=O)[O-])c2)n1 [Compound 3, opicapone]
brain penetration (in words) [2]: negligible brain penetration

SMILES: Oc1cccc2cccnc12 [Compound 4, 8-hydroxyquinoline, reference compound]
MB-COMT inhibition / potency (in words) (Human MB-COMT): abolished MB-COMT inhibition

SMILES: O=S(=O)(c1ccc(O)c2ncccc12)C1CCCC1 [Compound 11, 5-(Cyclopentylsulfonyl)quinoline-8-ol]
clearance (Rat pharmacokinetics): 26 mL/min/kg

SMILES: O=S(=O)(c1ccc(O)c2ncccc12)N1CCC(c2ccc(F)cc2)C1 (centres unmarked) [Compound 13, 5-((3-(4-Fluorophenyl)pyrrolidin-1-yl)sulfonyl)quinoline-8-ol]
metabolic stability / clearance in rat hepatocytes (in words) (rat hepatocytes): Poor metabolic stability

SMILES: CCS(=O)(=O)c1ccc(O)c2ncccc12 [Compound 15, 5-(Ethylsulfonyl)quinoline-8-ol]
Hepatocyte Stability (Rat) (rat hepatocytes): 39 μL/min/10^6 cells
metabolic stability / clearance in rat hepatocytes (in words) (rat hepatocytes): high hepatocyte clearance
overall exposure in mouse (in words) [4]: low overall exposure

SMILES: O=S(=O)(c1ccc(C(F)(F)F)cc1)c1ccc(O)c2ncccc12 [Compound 17, 5-((4-(Trifluoromethyl)phenyl)sulfonyl)quinolin-8-ol]
Hepatocyte Stability (Rat) (rat hepatocytes): 46 μL/min/10^6 cells
metabolic stability / clearance in rat hepatocytes (in words) (rat hepatocytes): high hepatocyte clearance

SMILES: O=S(=O)(c1ccc(C(F)(F)F)cc1)c1cc(F)c(O)c2ncccc12 [Compound 18, 7-Fluoro-5-((4-(trifluoromethyl)phenyl)sulfonyl)quinolin-8-ol]
Hepatocyte Stability (Rat) (rat hepatocytes): 12 μL/min/10^6 cells
clearance (Rat pharmacokinetics): 13 mL/min/kg

SMILES: O=S(=O)(c1ccc(F)cc1)c1cc(F)c(O)c2ncccc12 [Compound 20, 7-Fluoro-5-((4-fluorophenyl)sulfonyl)quinolin-8-ol]
concentration at 4 h [1]: 59 nM
Non-specific binding to CSF (bound) [5]: 51–57%
P-gp substrate (in words) (P-glycoprotein): not substrates for the transporter
Hepatocyte Stability (Rat) (rat hepatocytes): 15 μL/min/10^6 cells
clearance (Rat pharmacokinetics): 12 mL/min/kg

SMILES: Cc1ccc(S(=O)(=O)c2cc(Cl)c(O)c3ncccc23)cc1 [Compound 22, 7-Chloro-5-tosylquinolin-8-ol]
P-gp substrate (in words) (P-glycoprotein): not substrates for the transporter
Hepatocyte Stability (Rat) (rat hepatocytes): 78 μL/min/10^6 cells
clearance (Rat pharmacokinetics): 25 mL/min/kg

SMILES: Cc1ccc(S(=O)(=O)c2cc(Br)c(O)c3ncccc23)cc1 [Compound 23, 7-Bromo-5-tosylquinolin-8-ol]
MB-COMT inhibition / potency (in words) (Human MB-COMT): reduced MB-COMT potency

SMILES: O=S(=O)(c1cc(F)c(O)c2ncccc12)C1CCCC1 [Compound 25, 5-(Cyclopentylsulfonyl)-7-fluoroquinolin-8-ol]
concentration at 4 h [1]: 139 nM
Non-specific binding to CSF (bound) [5]: 51–57%
HVA decrease, significance versus vehicle (in words) [6]: statistically significant difference
Hepatocyte Stability (Rat) (rat hepatocytes): 19 μL/min/10^6 cells
rat PK profile (in words) (Rat pharmacokinetics): good pharmacokinetics
clearance (Rat pharmacokinetics): 0.62 mL/min/kg

SMILES: O=S(=O)(c1cc(Cl)c(O)c2ncccc12)N1CCCC1 [Compound 29, 7-Chloro-5-(pyrrolidin-1-ylsulfonyl)quinolin-8-ol]
Hepatocyte Stability (Rat) (rat hepatocytes): 14 μL/min/10^6 cells
rat PK profile (in words) (Rat pharmacokinetics): very low clearance and long half-life
clearance (Rat pharmacokinetics): 1 mL/min/kg

SMILES: Cc1cc(S(=O)(=O)N2CCCC2)c2cccnc2c1O [Compound 30, 7-Methyl-5-(pyrrolidin-1-ylsulfonyl)quinolin-8-ol]
Hepatocyte Stability (Rat) (rat hepatocytes): 103 μL/min/10^6 cells
metabolic stability / clearance in rat hepatocytes (in words) (rat hepatocytes): no impact on clearance
MB-COMT inhibition / potency (in words) (Human MB-COMT): tolerated

Continued, in another order:

Hepatocyte Stability (Rat) (rat hepatocytes): 177 μL/min/10^6 cells
metabolic stability / clearance in rat hepatocytes (in words) (rat hepatocytes): Poor metabolic stability
SMILES: O=S(=O)(c1ccc(O)c2ncccc12)N1CCCC1 [Compound 12, 5-(Pyrrolidin-1-ylsulfonyl)quinoline-8-ol]

MB-COMT inhibition / potency (in words) (Human MB-COMT): no appreciable inhibition of MB-COMT
SMILES: COc1ccc(S(=O)(=O)N2CCCC2)c2cccnc12 [Compound 14, 8-Methoxy-5-(pyrrolidin-1-yulsulfonyl)quinoline]

Hepatocyte Stability (Rat) (rat hepatocytes): 228 μL/min/10^6 cells
metabolic stability / clearance in rat hepatocytes (in words) (rat hepatocytes): high hepatocyte clearance
overall exposure in mouse (in words) [4]: low overall exposure
SMILES: O=S(=O)(c1ccc(O)c2ncccc12)N1CCCC1Cc1ccccc1 (centres unmarked) [Compound 16, 5-((2-Benzylpyrrolidin-1-yl)sulfonyl)quinoline-8-ol]

Hepatocyte Stability (Rat) (rat hepatocytes): 4 μL/min/10^6 cells
rat PK profile (in words) (Rat pharmacokinetics): very low clearance and long half-life
clearance (Rat pharmacokinetics): 0.31 mL/min/kg
SMILES: O=S(=O)(c1ccc(F)cc1)c1cc(Cl)c(O)c2ncccc12 [Compound 19, 7-Chloro-5-((4-fluorophenyl)sulfonyl)quinolin-8-ol]

Hepatocyte Stability (Rat) (rat hepatocytes): 36 μL/min/10^6 cells
clearance (Rat pharmacokinetics): 27 mL/min/kg
SMILES: Cc1ccc(S(=O)(=O)c2cc(F)c(O)c3ncccc23)cc1 [Compound 21, 7-Fluoro-5-tosylquinolin-8-ol]

Hepatocyte Stability (Rat) (rat hepatocytes): 18 μL/min/10^6 cells
rat PK profile (in words) (Rat pharmacokinetics): very low clearance and long half-life
SMILES: O=S(=O)(c1cc(Cl)c(O)c2ncccc12)C1CCCC1 [Compound 26, 7-Chloro-5-(cyclopentylsulfonyl)quinolin-8-ol]

concentration at 4 h [1]: 77 nM
Non-specific binding to CSF (bound) [5]: 51–57%
Hepatocyte Stability (Rat) (rat hepatocytes): 21 μL/min/10^6 cells
rat PK profile (in words) (Rat pharmacokinetics): good pharmacokinetics
clearance (Rat pharmacokinetics): 11 mL/min/kg
SMILES: O=S(=O)(c1cc(F)c(O)c2ncccc12)N1CCCC1 [Compound 28, 7-Fluoro-5-(pyrrolidin-1-ylsulfonyl)quinolin-8-ol]
substrate or inhibitor of P-gp (in words) (P-gp): not found to be a substrate or an inhibitor
HVA decrease, significance versus vehicle (in words) [6]: statistically significant difference
substrate or inhibitor of MRP2 (in words) (MRP2): not found to be a substrate or an inhibitor
substrate or inhibitor of BCRP (in words) (BCRP): not found to be a substrate or an inhibitor
